One series deals with serum urate (sUA). Kind of series: Serum urate. It is filed as in vivo, human. The note with it: for Proportion of subjects with sUA ⩽6.0 mg/dl at 4 h after treatment: pooled cohorts.
In another series the test system is urinary uric acid. Briefly: Urinary uric acid excretion. It is filed as in vivo, human. The note with it: for FEUA (fractional excretion of uric acid) relative to baseline: data not shown; for Mean maximum ReUR (urinary uric acid excretion rate) relative to baseline: in vivo. An outline of the steps: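 Oral dosing was once daily after breakfast over 7-day periods in hyperuricaemic Japanese men. Total-catch urine was collected on days −1, 7, 14, 21 and 28, with 240 ml water drunk on rising, within 2 h before dosing. The urinary uric acid excretion rate (mg/h) and fractional excretion (%) were calculated per 24-h collection and compared with baseline.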

Series [1] can be described thus: Safety: adverse events, serum creatinine, laboratory evaluations. It is filed as in vivo, human. An outline of the steps: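 Males aged 21–65 were dosed orally once daily after breakfast for 7-day periods and followed to day 42. Monitoring covered adverse events (MedDRA v18.0), clinical laboratory tests including serum creatinine, vital signs, ECGs and physical examinations. An independent committee was to adjudicate serious renal events. Clinically relevant laboratory abnormalities were graded by Rheumatology Common Toxicity Criteria v2.0. Results are descriptive, in everyone given at least one dose.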

Series [2] can be described thus: Plasma and urine pharmacokinetics of verinurad. It is filed as in vivo. The note with it: human, oral. An outline of the steps: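 Japanese men with gout or asymptomatic hyperuricaemia (sUA ≥8 mg/dl) took oral drug once daily after breakfast, alone or with febuxostat 10, 20 or 40 mg, over 7-day periods. Serial plasma and total-catch urine were taken on days −1, 7, 14, 21 and 28. Plasma was protein-precipitated and urine water-diluted, both assayed by HPLC-MS/MS.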

For `CCc1oc2ccccc2c1C(=O)c1cc(Br)c(O)c(Br)c1` [benzbromarone], the “Subjects achieving sUA ⩽6.0 mg/dl 4 h after treatment” value in the series with serum urate (sUA) (benzbromarone 50 mg alone) is “All subjects”. In addition, the sUA-lowering effect result in the series with serum urate (sUA) (benzbromarone 50 mg, Cohort 6) is given as “generally similar in sUA-lowering effect to verinurad 5 mg combined with febuxostat 20 mg”.
As to `Cc1nc(-c2ccc(OCC(C)C)c(C#N)c2)sc1C(=O)O` [febuxostat, reference compound], in the series on urinary uric acid, the “FEUA (fractional excretion of uric acid) relative to baseline” value is “reduced” and the “Mean maximum ReUR (urinary uric acid excretion rate) relative to baseline” value is reported as “reduced”. In addition, the “Proportion of subjects with sUA ⩽6.0 mg/dl at 4 h after treatment” value in the series with serum urate (sUA) (febuxostat 10 mg alone) is recorded as 20.8%. The “Proportion of subjects with sUA ⩽6.0 mg/dl at 4 h after treatment” value in the series with serum urate (sUA) (febuxostat 40 mg alone) was determined as 83.3%.
One may read the half-life as how long it takes for the measured level to halve. With `CC(C)(Sc1ccncc1-c1ccc(C#N)c2ccccc12)C(=O)O` [verinurad], in the series with urinary uric acid, the “FEUA (fractional excretion of uric acid) relative to baseline” value is “increased in a dose-dependent manner” and the “Mean maximum ReUR (urinary uric acid excretion rate) relative to baseline” value was “increased”. The “Subjects with sCr elevation ⩾1.5 × baseline” value in series [1] (verinurad 2.5 mg or verinurad 15 mg alone (cohort 5)) is recorded as “Two subjects”. For the same compound, the Tolerability entry in series [1] (verinurad 2.5 mg to 15 mg, no withdrawals due to adverse events) is given as “well tolerated”. Moreover, the half-life in series [2] (plasma, mean t½, varying verinurad doses alone or in combination with febuxostat) fell in the range of 13 to 24 h. Moreover, the CL renal in series [2] (urine and plasma) is 12.4 to 15.1 mL/min. The “Subjects achieving sUA ⩽6.0 mg/dl 4 h after treatment” value in the series on serum urate (sUA) (verinurad 10 or 15 mg alone) is given as “All subjects”.

The values above are taken from publication PMC6105922 (Rheumatology (Oxford, England), 2018).
